# Compounds with a hit are over-represented: about 2.5% of the library has one in this group of screens.
# SENP6 inh – blocks the human protease SENP6. inhibition, % at 10 µM. Q9GZR1. Recombinant SENP6 catalytic domain, aminoluciferin luminescence. 1.8% of 330,000 active;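 active means inhibition above about 50% at the single tested dose, limit read from the data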;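 further: plate controls were DMSO wells with enzyme for no effect and DMSO wells lacking enzyme for full effect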
# Target sequence (Q9GZR1 628-1112 limits assumed): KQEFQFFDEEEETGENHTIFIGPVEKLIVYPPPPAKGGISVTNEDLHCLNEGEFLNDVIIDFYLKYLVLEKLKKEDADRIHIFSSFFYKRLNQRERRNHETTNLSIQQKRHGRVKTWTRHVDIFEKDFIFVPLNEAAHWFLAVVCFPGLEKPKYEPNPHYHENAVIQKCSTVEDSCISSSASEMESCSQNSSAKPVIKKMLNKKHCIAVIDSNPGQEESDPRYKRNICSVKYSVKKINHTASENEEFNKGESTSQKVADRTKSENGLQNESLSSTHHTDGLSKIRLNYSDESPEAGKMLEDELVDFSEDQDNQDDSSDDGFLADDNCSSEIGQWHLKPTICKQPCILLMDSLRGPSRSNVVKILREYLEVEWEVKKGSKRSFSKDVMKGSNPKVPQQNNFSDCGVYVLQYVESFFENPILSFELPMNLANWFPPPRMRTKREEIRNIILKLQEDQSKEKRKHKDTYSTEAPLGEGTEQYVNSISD
# SENP1 FRET inh – blocks the human SENP1 SUMO protease catalytic domain; 0.21% of 360,000 active; Q9P0U3; recombinant SENP1 catalytic domain, CyPet-SUMO1-YPet FRET cleavage; inhibition, % at 10 µM;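 active means inhibition at least 30% at 10 µM, raw YFP signal under a set limit, fluorescence ratio 0.5 to 1.5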;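 further: 0% = enzyme with DMSO and 100% = no enzyme wells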
# Target sequence (Q9P0U3 419-644 limits assumed): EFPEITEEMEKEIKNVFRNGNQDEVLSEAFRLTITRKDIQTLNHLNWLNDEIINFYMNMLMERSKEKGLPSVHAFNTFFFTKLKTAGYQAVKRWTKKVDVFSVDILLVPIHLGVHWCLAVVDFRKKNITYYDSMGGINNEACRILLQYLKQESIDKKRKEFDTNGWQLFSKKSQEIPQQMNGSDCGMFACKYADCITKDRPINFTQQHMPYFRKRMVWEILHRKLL
#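 System: Recombinant human SENP1 catalytic domain, His6-tagged | Incubation: Enzyme reaction for 50 min at room temperature, dark | Medium: Tris pH 8 with BME, BSA, NP40 and catalase | Also added: 25 nM SUMO1 FRET substrate | Compound: 10 µM single point, 0.5% DMSO | Measured by: FRET fluorescence in CFP and YFP emission channels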
# SENP8 block-1 – blocks human SENP8 cleavage of Nedd8 substrate; recombinant SENP8, Nedd8 substrate fluorescence; inhibition, % at 20 µM; 0.64% of 360,000 active; AID 602440; in the data active means inhibition mostly above about 40%, no sharp cut-off; inactive means mostly below about 27%
# SENP8 block-2 – blocks the human protease SENP8. 1.2% of 330,000 active. inhibition, % at 10 µM. Q96LD8. purified SENP8, Z-RLRGG-aminoluciferin cleavage, luminescence; in the data active means inhibition above about 50%
# SENP7 inh – SENP7 protease inhibition. recombinant SENP7, Z-RLRGG-aminoluciferin luminescence, 40 min. inhibition, % at 5 µM. 1.5% of 330,000 active. AID 434973;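 active means inhibition above about 50% at the single test dose, limit read from the data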;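 further: plate controls were DMSO with enzyme for no effect and no enzyme buffer wells for full effect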
# SENP8 confirm – human SENP8 inhibition, confirmed; 40% of 6,200 active; shares compounds with SENP7 inh; inhibition, % at 12.5 µM; Recombinant SENP8, Z-RLRGG-aminoluciferin luminescence, 60 min;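 active means mean inhibition across replicates above about 50%, limit read from the data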
# SENP6 conf – human SENP6 inhibition, confirmed. inhibition, % at 12.5 µM. shares compounds with SENP7 inh. 58% of 6,200 active. recombinant SENP6, Z-RLRGG-aminoluciferin luminescence
# SENP7 conf – confirmation of human SENP7 protease inhibitors. shares compounds with SENP7 inh. recombinant SENP7, Z-RLRGG-aminoluciferin luminescence, 40 min. 69% of 6,200 active. inhibition, % at 12.5 µM
# Casp3 SENP sel – selectivity test for SENP inhibitors: human caspase-3 inhibition; shares compounds with SENP7 inh; purified caspase-3, Z-DEVD-aminoluciferin luminescence, 60 min; inhibition, % at 12.5 µM; 60% of 6,200 active; AID 488918;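 active means mean inhibition above about 50%, limit read from the data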;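 further: plate controls were enzyme with DMSO for no effect and wells without caspase-3 for full effect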
# Luc interf – interferes with luciferase luminescence in SENP counter-screen | inhibition, % at 12.5 µM | 39% of 6,200 active | shares compounds with SENP7 inh | AID 488919 | Pre-incubated SENP8/Z-RLRGG-aminoluciferin, luciferase luminescence interference;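 active means mean inhibition above about 50% when retested at one dose, limit read from the data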;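 further: plate controls were DMSO wells with completed reaction for no effect and substrate without enzyme for full effect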
# * = called active by the depositor; i = inactive; nt = no result given.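 How the source made its calls, unless noted: active means mean inhibition above about 50% in the one-dose retest (limit read from the data); inactive means the rest.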
SMILES,SENP6 inh,SENP1 FRET inh,SENP8 block-1,SENP8 block-2,SENP7 inh,SENP8 confirm,SENP6 conf,SENP7 conf,Casp3 SENP sel,Luc interf
CCc1nc2ccc(C(=O)NCCOc3ccc(OC)cc3)cn2c1N(C)C(=O)Cc1ccccc1,nt,-0.5,-22.1,nt,nt,nt,nt,nt,nt,nt
CC(=O)Nc1ccc(NC2=C/C(=N/S(=O)(=O)c3cccs3)c3ccccc3C2=O)cc1,92.8*,2.2,68.8*,79.2*,54.1*,90.0*,95.5*,85.2*,51.1*,2.1
CC(C)Oc1ccc(C(=O)NC(=S)Nc2ccc(Cl)c(C(=O)O)c2)cc1,3.4,0.2,19.6,6.8,5.8,nt,nt,nt,nt,nt
Cc1nc(-c2ccc3c(c2)OCO3)cs1,-4.6,1.5,6.3,-7.9,5.8,nt,nt,nt,nt,nt
CCOC(=O)Cc1csc(NC(=O)c2cc3c(s2)CCCC3)n1,42.2,-47.4,-58.7,22.6,43.3,nt,nt,nt,nt,nt
O=[N+]([O-])c1cccc(NC(=S)N2CCN(c3ccccn3)CC2)c1,-34.4,-0.2,1.8,-8.5,-8.3,nt,nt,nt,nt,nt
COc1cccc(CNc2ccccn2)c1O,9.7,-0.5,20.3,4.4,3.3,nt,nt,nt,nt,nt
Cc1nc(Nc2ccc(F)cc2)nc(Nc2ccc(F)cc2)c1[N+](=O)[O-],-2.2,1.6,33.7,3.0,2.1,nt,nt,nt,nt,nt
O=C(COC(=O)c1cccc(NC(=O)c2ccco2)c1)c1ccc(Br)cc1,70.3*,0.4,6.9,23.8,72.1*,8.3,60.6*,77.9*,36.7,32.8
Cc1ccc(/C=C/C(=O)c2ccccc2)cc1,78.5*,-0.4,16.7,26.4,40.0,51.0*,59.9*,63.6*,3.6,65.1*
FC(F)(F)c1cc(Cl)c2nc(-c3ccccc3)cn2c1,83.3*,-1.1,-222.7,76.0*,86.8*,46.1,81.3*,94.4*,68.7*,47.1
Cc1ccc(Cl)cc1NC(=O)c1cc(S(=O)(=O)N2CCOCC2)cn1C,-10.5,0.9,8.9,-14.2,-17.8,nt,nt,nt,nt,nt
COc1ccc(CN2C(=O)Cc3c2nc(N)c2c(N)nc(N4CCOCC4)c(C#N)c32)cc1,65.6*,-58.3,-446.3,30.5,27.4,-6.0,-0.7,-10.0,0.7,1.1
CCCc1ccc(OCc2ccc(C(=O)O)o2)c(OC)c1,74.8*,-3.1,7.6,68.8*,54.0*,74.2*,73.4*,92.5*,15.4,82.8*
Cc1ccc(/C(N)=N/OC(=O)c2ccc(C)cc2Cl)cc1,80.5*,2.1,10.3,70.3*,85.1*,62.7*,63.2*,88.6*,56.9*,24.6
CC1CCCC(C)N1C(=O)CSc1nc(N)c(-c2ccccc2)c(=O)[nH]1 (stereo not given),6.6,0.1,6.6,6.6,86.6*,4.4,4.2,0.9,0.6,1.0
CN1CCN(c2ccc(-c3cccc(NC(=O)COc4ccc(Cl)cc4Cl)c3)nn2)CC1,31.3,-7.3,1.0,19.4,66.7*,17.5,20.2,21.1,18.4,17.2
O=C(CSc1nncc(=O)[nH]1)NC1CCCCC1,-12.7,0.0,-1.3,-14.8,-2.0,nt,nt,nt,nt,nt
COc1ccc(NC(=O)/C=C/C(=O)O)c([N+](=O)[O-])c1,3.5,3.0,17.0,1.6,-6.0,nt,nt,nt,nt,nt
CC1(C(=O)Nc2ccc(F)c(Cl)c2)Cc2c(-c3ccc(C(N)=O)cc3)ccnc2O1 (stereo not given),nt,0.2,16.1,nt,nt,nt,nt,nt,nt,nt
CC(/C=N\NC(=O)c1cc(C)oc1C)=C\c1ccccc1,-14.1,-0.6,14.0,72.4*,81.8*,13.7,19.0,23.9,25.3,6.8
Oc1ccc(-c2csc(Nc3ccccn3)n2)c(O)c1,71.2*,3.9,4.9,41.6,35.7,52.8*,67.5*,89.1*,15.5,81.5*
COc1cccc(CNc2cccc3cccnc23)c1O,78.7*,-10.0,32.6,80.3*,66.3*,-5.9,11.4,16.4,2.0,14.1
O=C(COC(=O)c1cccs1)c1ccc2ccccc2c1,41.2,-0.2,0.0,62.7*,78.1*,-19.3,64.0*,89.3*,43.8,54.3*
Nc1ccc2nc(-c3cc(Cl)c(N)c(Cl)c3)[nH]c2c1,86.9*,-31.6,-329.4,63.7*,77.0*,-20.0,73.3*,94.5*,81.8*,76.4*
SMILES,SENP6 inh,SENP1 FRET inh,SENP8 block-1,SENP8 block-2,SENP7 inh,SENP8 confirm,SENP6 conf,SENP7 conf,Casp3 SENP sel,Luc interf
CCOC(=O)C1CCN(CC(=O)c2c(C)n(C)c3ccc(OC)cc23)CC1,0.2,-0.2,10.0,2.9,-5.6,nt,nt,nt,nt,nt
Cc1nc2ccc(S(=O)(=O)Nc3ccc(-c4nc5cccnc5s4)cc3)cc2s1,9.1,-32.2,-417.3,4.4,7.3,nt,nt,nt,nt,nt
O/C(=C\c1nc2ccccc2nc1/C=C(\O)c1ccccc1)c1ccccc1,9.1,-26.6,-412.3,2.7,1.1,nt,nt,nt,nt,nt
O=C(Nc1sc2c(c1C(=O)O)CCC2)c1ccccc1,88.1*,-0.2,-58.6,94.1*,92.2*,46.2,98.6*,102.8*,97.3*,85.2*
Cc1cccc2c1-c1sc(C(=O)Nc3nccs3)cc1CO2,39.5,-122.2,-399.4,-1.2,66.9*,7.6,11.9,20.4,13.0,9.6
CSc1nnc(NC(=O)c2ccc(S(=O)(=O)N(C)C)cc2)s1,21.9,2.3,-4.6,40.6,51.0*,15.7,14.3,13.0,31.5,5.9
Cc1ccc(C(=O)Nc2ccc(OCc3ccccc3)cc2)cc1[N+](=O)[O-],-7.7,2.2,16.8,-5.9,-8.7,nt,nt,nt,nt,nt
O=C(Nc1ccccc1)c1ccc(COc2ccccc2)cc1,43.5,1.0,3.2,-9.3,63.5*,-25.5,-12.2,-4.5,-1.0,-4.6
Oc1cccc(/C=N/Nc2cccc3cccnc23)c1,-6.6,-99.2,-80.9,95.9*,91.5*,96.8*,100.0*,103.8*,93.9*,93.4*
O=C(Nc1cccc(Cl)c1)c1cc(-c2ccco2)on1,83.2*,-1.5,-5.4,78.2*,86.9*,36.3,81.3*,97.3*,77.0*,42.2
O=C(C=Cc1ccc2c(c1)OCO2)c1ccccc1,nt,-11.0,-57.4,nt,nt,nt,nt,nt,nt,nt
COc1cc(NC(=O)C2(C)CCN2C(=O)C(C)C)cc(OC)c1OC (stereo not given),nt,2.7,2.5,nt,nt,nt,nt,nt,nt,nt
CN(C)c1ccc(/C=N/NC(=O)C(=O)N2CCCCCC2)cc1,-11.5,-0.6,-67.3,85.9*,7.8,4.2,8.7,13.9,3.2,5.3
O=[N+]([O-])c1ccc(-c2nc(-c3ccncc3)no2)cc1,9.6,0.2,37.7,1.6,5.5,nt,nt,nt,nt,nt
CCOC(=O)COc1ccc(/C=C2\NC(=S)N(CC)C2=O)cc1,-31.7,-49.5,19.5,-6.1,-10.9,nt,nt,nt,nt,nt
C[C@@H]1COC(=O)[C@@H](Cc2ccc(F)cc2)CC/C=C\C[C@@H](CC(=O)NCCO)C(=O)N1,-10.9,1.1,7.9,-4.2,-9.8,nt,nt,nt,nt,nt
CCCCOc1ccc(-c2nc(-c3cccnc3)no2)cc1,81.0*,2.0,19.9,64.1*,78.9*,-5.4,5.7,23.4,5.8,6.8
